In ChEMBL document CHEMBL5724801, “EUbOPEN Chemogenomics Library - Multiplex” (2024):
Values joined by “and” are separate entries in the source; they are usually repeats but may differ in a detail not shown here. Identical values can stand only once.

System: HEK-293T
Experiment: Multiplex assay against HEK293T
Format: toxicity, cell-based
Details: human
How it was run: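 At seeding, live cells were stained with Hoechst33342, BioTracker Green Microtubule Cytoskeleton Dye, MitoTracker Red and Annexin V Alexa Fluor 680. After compound addition they were imaged on a CQ1 microscope at 37°C and 5% CO2, and CellPathfinder machine-learning gating sorted them into Hoechst high-intensity objects or normal cells, with normal cells further split into healthy, pyknosed or fragmented nuclei and pyknosed cells into mitotic or apoptotic. Tubulin, mitochondrial-mass and membrane-permeability phenotypes are given as per cents of cells with healthy nuclei.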

[1] = 12 h, 1 µM, compound concentration 1 uM
[2] = 12 h, 10 µM, compound concentration 10 uM
[3] = 24 h, 1 µM, compound concentration 1 uM
[4] = 24 h, 10 µM, compound concentration 10 uM
[5] = 48 h, 1 µM, compound concentration 1 uM
[6] = 48 h, 10 µM, compound concentration 10 uM

For Nc1nc(-c2ccco2)c2cnn(Cc3ccccc3F)c2n1, the “Population Apoptotic (%)” value [1] was 37% and 36%, the “Population Fragmented Nuclei (%)” value [1] was 6% and 5% and the “Population Healthy Nuclei (%)” value [1] was 76% and 81%. The “Population Hoechst High Intensity Objects (%)” value [1] was 9% and 11%, the “Population Membrane Permeable-Phenotype (%)” value [1] was 0% and the “Population Mitochondria Different-Phenotype (%)” value [1] was 58% and 64%. The “Population Mitotic Cells (%)” value [1] was 62% and 63%, the “Population Normal (%)” value [1] was 90% and 88% and the “Population Pyknosed Nuclei (%)” value [1] was 16% and 13%. The “Population Tubulin-Different-Phenotype (%)” value [1] was 41% and 23%, the “Total Cell Count” value [1] was 300 and 404 and the “Population Apoptotic (%)” value [2] was 33% and 40%. The “Population Fragmented Nuclei (%)” value [2] was 7% and 6%, the “Population Healthy Nuclei (%)” value [2] was 73% and 76% and the “Population Hoechst High Intensity Objects (%)” value [2] was 8% and 12%. The “Population Membrane Permeable-Phenotype (%)” value [2] was 0%, the “Population Mitochondria Different-Phenotype (%)” value [2] was 61% and 68% and the “Population Mitotic Cells (%)” value [2] was 66% and 60%. The “Population Normal (%)” value [2] was 91% and 87%, the “Population Pyknosed Nuclei (%)” value [2] was 19% and 17% and the “Population Tubulin-Different-Phenotype (%)” value [2] was 43% and 26%. For the same compound, the “Total Cell Count” value [2] was 306 and 265, the “Population Apoptotic (%)” value [3] was 30% and 28% and the “Population Fragmented Nuclei (%)” value [3] was 7% and 9%. The “Population Healthy Nuclei (%)” value [3] was 77% and 81%, the “Population Hoechst High Intensity Objects (%)” value [3] was 7% and 5% and the “Population Membrane Permeable-Phenotype (%)” value [3] was 0%. For the same compound, the “Population Mitochondria Different-Phenotype (%)” value [3] was 36% and 46%, the “Population Mitotic Cells (%)” value [3] was 69% and 71% and the “Population Normal (%)” value [3] was 92% and 94%. For the same compound, the “Population Pyknosed Nuclei (%)” value [3] was 15% and 9%, the “Population Tubulin-Different-Phenotype (%)” value [3] was 26% and 17% and the “Total Cell Count” value [3] was 396 and 514. The “Population Apoptotic (%)” value [4] was 38% and 35%, the “Population Fragmented Nuclei (%)” value [4] was 11% and the “Population Healthy Nuclei (%)” value [4] was 67%. The “Population Hoechst High Intensity Objects (%)” value [4] was 6% and 10%, the “Population Membrane Permeable-Phenotype (%)” value [4] was 2% and 0% and the “Population Mitochondria Different-Phenotype (%)” value [4] was 52% and 59%. The “Population Mitotic Cells (%)” value [4] was 61% and 64%, the “Population Normal (%)” value [4] was 93% and 89% and the “Population Pyknosed Nuclei (%)” value [4] was 21%. For the same compound, the “Population Tubulin-Different-Phenotype (%)” value [4] was 31% and 23%, the “Total Cell Count” value [4] was 334 and 328 and the “Population Apoptotic (%)” value [5] was 32% and 28%. The “Population Fragmented Nuclei (%)” value [5] was 12% and 14%, the “Population Healthy Nuclei (%)” value [5] was 75% and 78% and the “Population Hoechst High Intensity Objects (%)” value [5] was 3% and 4%. For the same compound, the “Population Membrane Permeable-Phenotype (%)” value [5] was 1%, the “Population Mitochondria Different-Phenotype (%)” value [5] was 31% and 21% and the “Population Mitotic Cells (%)” value [5] was 67% and 71%. For the same compound, the “Population Normal (%)” value [5] was 96% and 95%, the “Population Pyknosed Nuclei (%)” value [5] was 12% and 7% and the “Population Tubulin-Different-Phenotype (%)” value [5] was 18% and 14%. For the same compound, the “Total Cell Count” value [5] was 641 and 769, the “Population Apoptotic (%)” value [6] was 36% and 28% and the “Population Fragmented Nuclei (%)” value [6] was 16% and 13%. For the same compound, the “Population Healthy Nuclei (%)” value [6] was 73% and 74%, the “Population Hoechst High Intensity Objects (%)” value [6] was 7% and the “Population Membrane Permeable-Phenotype (%)” value [6] was 0%. For the same compound, the “Population Mitochondria Different-Phenotype (%)” value [6] was 42% and 43%, the “Population Mitotic Cells (%)” value [6] was 63% and 71% and the “Population Normal (%)” value [6] was 92%. For the same compound, the “Population Pyknosed Nuclei (%)” value [6] was 9% and 12%, the “Population Tubulin-Different-Phenotype (%)” value [6] was 19% and 15% and the “Total Cell Count” value [6] was 412 and 398.
Cc1c(-c2cc(-c3ccccc3Cl)no2)cnn1C1CCNCC1.Cl was tested, and the “Population Apoptotic (%)” value [1] was 10.39% and 11.29%, the “Population Fragmented Nuclei (%)” value [1] was 3.59% and 2.19% and the “Population Hoechst High Intensity Objects (%)” value [1] was 0.28% and 0%. For the same compound, the “Population Membrane Permeable-Phenotype (%)” value [1] was 0%, the “Population Mitochondria Different-Phenotype (%)” value [1] was 33.33% and 20% and the “Population Mitotic Cells (%)” value [1] was 89.61% and 88.71%. For the same compound, the “Population Normal (%)” value [1] was 99.72% and 100%, the “Population Pyknosed Nuclei (%)” value [1] was 42.54% and 90.51% and the “Population Tubulin-Different-Phenotype (%)” value [1] was 9.74% and 20%. For the same compound, the “Total Cell Count” value [1] was 363 and 137, the “Population Apoptotic (%)” value [2] was 15.64% and 14.06% and the “Population Fragmented Nuclei (%)” value [2] was 1.78% and 2.96%. The “Population Hoechst High Intensity Objects (%)” value [2] was 0.44% and 0%, the “Population Membrane Permeable-Phenotype (%)” value [2] was 2.38% and 0% and the “Population Mitochondria Different-Phenotype (%)” value [2] was 42.86% and 33.33%. The “Population Mitotic Cells (%)” value [2] was 84.36% and 85.94%, the “Population Normal (%)” value [2] was 99.56% and 100% and the “Population Pyknosed Nuclei (%)” value [2] was 79.56% and 94.81%. The “Population Tubulin-Different-Phenotype (%)” value [2] was 78.57% and 100%, the “Total Cell Count” value [2] was 226 and 135 and the “Population Apoptotic (%)” value [3] was 16.36% and 12.04%. The “Population Fragmented Nuclei (%)” value [3] was 2.54% and 2.07%, the “Population Healthy Nuclei (%)” value [3] was 62.58% and 23.45% and the “Population Hoechst High Intensity Objects (%)” value [3] was 0.21% and 0.68%. For the same compound, the “Population Membrane Permeable-Phenotype (%)” value [3] was 1.35% and 0%, the “Population Mitochondria Different-Phenotype (%)” value [3] was 20.61% and 26.47% and the “Population Mitotic Cells (%)” value [3] was 83.64% and 87.96%. The “Population Normal (%)” value [3] was 99.79% and 99.32%, the “Population Pyknosed Nuclei (%)” value [3] was 34.88% and 74.48% and the “Population Tubulin-Different-Phenotype (%)” value [3] was 23.31% and 17.65%. For the same compound, the “Population Apoptotic (%)” value [4] was 46.71% and 55.88%, the “Population Fragmented Nuclei (%)” value [4] was 1.42% and 2.05% and the “Population Hoechst High Intensity Objects (%)” value [4] was 1.85% and 0.68%. The “Population Membrane Permeable-Phenotype (%)” value [4] was 0% and 14.29%, the “Population Mitochondria Different-Phenotype (%)” value [4] was 78.57% and 57.14% and the “Population Mitotic Cells (%)” value [4] was 53.29% and 44.12%. The “Population Normal (%)” value [4] was 98.15% and 99.32%, the “Population Pyknosed Nuclei (%)” value [4] was 78.77% and 93.15% and the “Population Tubulin-Different-Phenotype (%)” value [4] was 92.86% and 85.71%. The “Total Cell Count” value [4] was 216 and 147, the “Population Apoptotic (%)” value [5] was 12.5% and 24.62% and the “Population Fragmented Nuclei (%)” value [5] was 3.19% and 2.61%. The “Population Healthy Nuclei (%)” value [5] was 82.92% and 54.9%, the “Population Hoechst High Intensity Objects (%)” value [5] was 0% and 1.29% and the “Population Membrane Permeable-Phenotype (%)” value [5] was 4.07% and 0%. For the same compound, the “Population Mitochondria Different-Phenotype (%)” value [5] was 28.52% and 35.71%, the “Population Mitotic Cells (%)” value [5] was 87.5% and 75.38% and the “Population Normal (%)” value [5] was 100% and 98.71%. For the same compound, the “Population Apoptotic (%)” value [6] was 59.7% and 87.84%, the “Population Fragmented Nuclei (%)” value [6] was 1.25% and 4.94% and the “Population Hoechst High Intensity Objects (%)” value [6] was 2.44% and 0%. For the same compound, the “Population Membrane Permeable-Phenotype (%)” value [6] was 0.97% and 0%, the “Population Mitochondria Different-Phenotype (%)” value [6] was 87.38% and 100% and the “Population Normal (%)” value [6] was 97.56% and 100%. The “Population Pyknosed Nuclei (%)” value [6] was 55.83% and 91.36%, the “Population Tubulin-Different-Phenotype (%)” value [6] was 73.79% and 100% and the “Total Cell Count” value [6] was 246 and 162.
